Data on two compounds can be found in ChEMBL document CHEMBL4251733, “Manumycin A Is a Potent Inhibitor of Mammalian Thioredoxin Reductase-1 (TrxR-1)” (ACS Med Chem Lett, 2018).

Activity calls are given as the source filed them. The rule behind the calls is not given here.

Data set [1] can be described thus: Drug metabolism assessed as selenocysteine reactivity at 20 uM incubated for 1 hr measured every 5 mins for 1 hr by sel-green probe based fluorescence assay. The class given is physicochemical. A digest of the protocol:
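Reduced L-selenocysteine (20 μM) reacted with Sel-green probe (20 μM) with test compound at 20 μM; DMSO-only control.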

Data set [2] addresses T1, Thioredoxin reductase 1, cytoplasmic (Rattus norvegicus, UniProt O89049). Kind of data set: Inhibition of NADPH-reduced recombinant rat TrxR1 expressed in Escherichia coli harboring gor mutant assessed as suppression of DTNB reduction pretreated for 1 hr followed by DTNB addition measured every 5 mins for 1 hr. In outline:
(§1)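 Rat recombinant TrxR-1 (5.6 nM), prereduced, with DTNB (2 mM) and compound 0–5000 nM. Compound was either preincubated 1 h with enzyme before substrate or added at the same time as DTNB. Read-out was initial rates of DTNB reduction relative to no-compound control, giving IC50 (± error).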

The target of data set [3] is T1, Thioredoxin reductase 1, cytoplasmic. Description: Inhibition of NADPH-reduced recombinant rat TrxR1 expressed in Escherichia coli harboring gor mutant assessed as suppression of DTNB reduction incubated for 1 hr in presence of DTNB measured every 5 mins for 1 hr. In outline: as §1
Data set [4] deals with T2, Thioredoxin reductase 1, cytoplasmic (Rattus norvegicus) (UniProt O89049).
T2 sequence (whole entry): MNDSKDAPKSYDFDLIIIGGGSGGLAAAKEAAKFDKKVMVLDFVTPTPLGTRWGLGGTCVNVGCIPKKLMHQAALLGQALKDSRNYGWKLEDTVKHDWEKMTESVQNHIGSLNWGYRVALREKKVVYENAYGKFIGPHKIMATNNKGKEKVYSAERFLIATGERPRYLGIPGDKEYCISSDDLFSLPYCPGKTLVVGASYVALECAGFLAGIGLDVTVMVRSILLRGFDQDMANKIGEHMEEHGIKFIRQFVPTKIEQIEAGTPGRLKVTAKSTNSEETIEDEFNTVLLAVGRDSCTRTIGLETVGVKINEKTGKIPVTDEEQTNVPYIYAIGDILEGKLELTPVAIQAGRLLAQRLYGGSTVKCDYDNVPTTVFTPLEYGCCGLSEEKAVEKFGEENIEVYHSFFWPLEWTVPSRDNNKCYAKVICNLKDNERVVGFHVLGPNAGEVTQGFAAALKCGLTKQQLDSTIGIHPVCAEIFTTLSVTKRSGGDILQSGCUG
Description: Induction of recombinant rat TrxR1 NADPH oxidase activity expressed in Escherichia coli harboring gor mutant assessed as superoxide generation by measuring cytochrome C reduction at 62.5 uM measured in presence of SOD. In outline:
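TrxR-1 (100 nM) incubated with compound (62.5 μM), with and without SOD (6 units/well); reduction of cytochrome C (100 μM) followed over time; DMSO-only control.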

Data set [5] addresses T2, Thioredoxin reductase 1, cytoplasmic (Rattus norvegicus). Description: Inhibition of oxidized recombinant rat TrxR1 expressed in Escherichia coli harboring gor mutant assessed as suppression of DTNB reduction at 2 uM pretreated for 30 mins followed by NADPH addition for 30 mins and subsequent DTNB addition measured every 5 mins for 1 hr.
Data set [6] shares this target. Description: Inhibition of NADPH-reduced recombinant rat TrxR1 expressed in Escherichia coli harboring gor mutant assessed as suppression of DTNB reduction at 5 uM pretreated for 1 hr followed by DTNB addition measured every 5 mins for 1 hr. A digest of the protocol:
as §1

For data set [7] the target is unchanged. Description: (§2) Inhibition of NADPH-reduced recombinant rat TrxR1 expressed in Escherichia coli harboring gor mutant assessed as suppression of insulin reduction using Trx as substrate pretreated for 30 mins followed by Trx addition for 30 mins and subsequent eosin-labelled bovine insulin addition measured every 5 mins for 1 hr by fluorescence assay.
Data set [8] has as its target T1, Thioredoxin reductase 1, cytoplasmic. The data set is described as §2.
Data set [9] addresses T2, Thioredoxin reductase 1, cytoplasmic (Rattus norvegicus). Description: Irreversible inhibition of NADPH-reduced recombinant rat TrxR1 expressed in Escherichia coli harboring gor mutant assessed as suppression of DTNB reduction at 2 uM pretreated for 1 hr followed by NADPH addition for 30 mins and subsequent DTNB addition measured every 5 mins for 1 hr.
For data set [10] the target is unchanged. Kind of data set: Time-dependent inhibition of NADPH-reduced recombinant rat TrxR1 expressed in Escherichia coli harboring gor mutant assessed as suppression of DTNB reduction at 1 uM measured every 5 mins for 1 hr.
Data set [11] shares this target. Description: Inhibition of NADPH-reduced recombinant rat TrxR1 expressed in Escherichia coli harboring gor mutant assessed as suppression of DTNB reduction at 5 uM incubated for 1 hr in presence of DTNB measured every 5 mins for 1 hr. A digest of the protocol: as §1

For `CCCCC(C)/C=C(C)/C=C(\C)C(=O)Nc1cc(/C=C/C=C/C=C/C(=O)NC2=C(O)CCC2=O)c(O)cc1O` (configuration not stated), the Drug metabolism entry in data set [1] was “Metabolite_Notdetected”.
Regarding `CCCC[C@@H](C)/C=C(C)/C=C(\C)C(=O)NC1=C[C@@](O)(/C=C/C=C/C=C/C(=O)NC2=C(O)CCC2=O)[C@@H]2O[C@@H]2C1=O` [MANUMYCIN A], the IC50 – broadly, the concentration that inhibits the measured activity by half – in data set [2] came to 272 nM; in data set [3], 1590 nM; in data set [8], 572 nM. In addition, the result in data set [4] was inactive. Moreover, the inhibition result in data set [5] was “inactive”. In addition, the inhibition result in data set [6], in data set [9] and in data set [11] was “Active” in each case. Besides, the Drug metabolism entry in data set [1] is listed as “Metabolite_Detected”. In data set [7], the inhibition result is “Dose-dependent effect”. For the same compound, the TDI entry in data set [10] is “Active”.
